PKA kinase inh: PKA (human) kinase inhibition; inhibition, % at 6 µM; 0.1% of 65,000 active; AID 524; PKA Kemptide phosphorylation, Kinase-Glo ATP luminescence; P17612;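 active = inhibition above the screen-wide mean inhibition plus 3 SD, cut at about 21% in these data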
RORA act: activators of human nuclear receptor RORA. CHO-K1 Gal4-RORA LBD luciferase reporter, luminescence; percent increase over mock-subtracted basal signal. activation, % at 10 µM. 1.5% of 65,000 active. AID 560;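 active = activation above the mean of all tested compounds plus 3 SD, cut at about 49% in these data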;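 note: 0% = DMSO-treated RORA cells and 100% = added signal equal to DMSO minus mock-transfected cells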
JNK3 blocker: JNK3 (human) kinase inhibition; P53779; purified JNK3 kinase activity, HTS; inhibition, % at 8 µM; 0.61% of 60,000 active; AID 746; in the data active = inhibition above about 17%;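 note: 0% = DMSO and 100% = reference inhibitor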
WNV NS2B-NS3 inh: WNV NS2B-NS3 proteinase inhibition. AID 577. 0.18% of 65,000 active. P06935. z-score (test concentration not listed). WNV NS2B-NS3 protease, fluorogenic substrate Ex360/Em465; hits give low values; in the data active = z-score below about -3
Target sequence (P06935 1371-1501 limits assumed): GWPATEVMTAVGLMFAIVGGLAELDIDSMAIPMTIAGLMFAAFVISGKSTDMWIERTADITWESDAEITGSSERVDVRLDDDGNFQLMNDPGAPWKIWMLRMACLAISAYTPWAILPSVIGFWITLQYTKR
Target sequence (P06935 1502-1679 limits assumed): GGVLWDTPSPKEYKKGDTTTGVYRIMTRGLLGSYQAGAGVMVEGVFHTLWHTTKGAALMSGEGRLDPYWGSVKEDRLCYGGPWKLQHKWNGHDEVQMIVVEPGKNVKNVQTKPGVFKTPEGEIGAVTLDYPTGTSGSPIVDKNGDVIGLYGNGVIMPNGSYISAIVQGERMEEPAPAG
SF-1 act: activators of human nuclear receptor SF-1. Q13285. CHO-K1 Gal4-SF-1 LBD luciferase reporter; % increase over DMSO SF-1-specific signal. activation, % at 10 µM. 1.9% of 65,000 active. AID 522;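 active = activation above the mean activation of all tested compounds plus 3 SD, cut at about 50% in these data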
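Test system: transient Gal4-SF-1 LBD reporter, CHO-K1; Amount: 4,000 CHO-K1 cells per well; Doses: 10 µM only; Timing: compound exposure 20 h at 37 °C; Signal: luciferase light emission; Read-out basis: percent activation relative to DMSO median and mock-transfected background; Control set: DMSO negative control and −SF1 background wells; Replicates: one test per compound.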
ROCK2 inh: ROCK2 (human) kinase inhibition. O75116. inhibition, % at 6 µM. purified ROCK2, Kinase-Glo ATP depletion luminescence. 0.35% of 60,000 active. AID 604;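 active = inhibition above the screen-wide mean inhibition plus 3 SD, cut at about 18% in these data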;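 note: plate controls were DMSO wells for no effect and Y-27632 control wells after no-enzyme background subtraction for full effect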
An asterisk follows results filed as active; . = not tested or not shown. Sampled rows, rich in hits. Any-hit rate of the full collection: about 3.4%.

SMILES	PKA kinase inh	RORA act	JNK3 blocker	WNV NS2B-NS3 inh	SF-1 act	ROCK2 inh
O=C(Nc1cnc2ccccc2c1)N1CCCCC1	6	72*	8	-1.1	33	5
COC(=O)[C@H](CCSC)NC(=O)NCc1ccc(S(N)(=O)=O)cc1	12	-10	1	-0.5	-6	6
CCn1ccc(C(=O)Nc2ccc(N(C)C(C)=O)cc2)n1	5	13	-2	0.71	38	1
CCc1ccc(-c2ccc(C(=O)O)cc2)nc1	7	38	5	-0.49	85*	2
CCOc1cc(-c2c(C#N)c(N)nc3c2CCCC3)ccc1O	13	13	3	0.57	2	5
COc1cccc(OCc2nnc(SCC(=O)OCc3ccccc3)o2)c1	7	49*	4	-0.31	7	4
CC(C)OC(=O)c1c(NC(=O)c2cccs2)sc2c1CCCC2	-3	8	2	-0.88	-8	0
CCc1ccc(NC(=O)c2cc(C(C)C)on2)cc1	4	62*	-6	-0.44	11	1
COc1cccc(NC(=O)NCc2cccn2C)c1	6	-12	-3	-0.41	21	0
CCCc1cc(C(N)=O)c(NC(=O)C2CCCO2)s1 (stereo not given)	5	4	0	1.7	-20	-2
CCN(c1ccccc1)c1ncnc2c1cnn2-c1ccccc1	6	59*	3	-0.27	59*	3
c1coc(-c2nc(-c3ccncc3)no2)c1	-1	48	-2	0.73	50*	1
Cc1ccc(CSc2nnc(-c3ccccn3)n2C)cc1	4	46	-6	1.2	20	-4
Fc1cccc(CN2CCN(c3ncccn3)CC2)c1	0	4	-1	1.2	-11	1
CCOC(=O)c1c(C)nc2sccn12	4	-17	-1	2.3	4	-5
O=C(Nc1ccc(Cl)cc1)N1CC=CCC1	-5	52*	-6	-0.73	20	-4
CCOC(=O)Cc1nnc(NC(=O)c2ccccc2OC)s1	7	-4	-8	-0.52	-13	3
Cc1occc1-c1nnc(SCC(=O)c2cc3ccccc3oc2=O)o1	1	-12	-4	-0.07	2	-6
CCOc1ccc(-c2noc(-c3cccnc3)n2)cc1OC	0	57*	-6	0.57	14	13
CSc1cccc(NC(=O)COc2ccccc2)c1	12	-13	2	0.85	1	13
COc1ccc(CCN(C(=O)c2ccc(F)cc2)C2=CC3CCC(C2)N3C)cc1OC (stereo not given)	8	-6	2	0.99	0	1
O=C(NCc1ccco1)c1cc(-c2cccs2)on1	-5	67*	1	1.1	28	0
C(=N\c1nc2ccccc2n1CCN1CCCCC1)/c1ccc2c(c1)OCO2	7	-5	-1	-0.36	-7	8
CC(C(=O)N(C1CC1)C1(C(=O)Nc2ccccc2)CCCC1)N1C(=O)c2ccccc2C1=O (stereo not given)	17	21	3	-0.65	7	5
O=C(NCCCn1ccnc1)c1cc(-c2cccs2)on1	1	92*	-3	1.3	67*	7
SMILES	PKA kinase inh	RORA act	JNK3 blocker	WNV NS2B-NS3 inh	SF-1 act	ROCK2 inh
COc1ccc(-c2ccc(-c3nnn(CC(C)=O)n3)cc2)cc1	-1	38	6	0.32	90*	0
Nc1nc(CSc2ncn(-c3ccccc3)n2)cs1	-6	44	8	-0.91	59*	2
O=C(O)CCC(=O)Nc1nc(-c2ccccc2)cs1	3	1	-3	-0.14	-6	1
O=C(Nc1sc2c(c1C(=O)O)CCCC2)c1cccs1	5	67*	2	-0.04	54*	4
Cc1cccc(-n2ncc3c(NCc4ccco4)ncnc32)c1	6	72*	9	0.74	93*	11
c1ccc(CNc2ncnc3c2cnn3-c2ccccc2)cc1	13	91*	21*	-0.77	77*	8

High-throughput results from PubChem.
